What was measured:
[1] = target: Peroxisomal membrane protein PEX14 (Homo sapiens, UniProt O75381); experiment: Inhibition of biotinylated PEX5-derived ALSENWAQEFLA binding to human N-terminal His-tagged PEX14 (21 to 84 residues) expressed in Escherichia coli BL21 by Alphascreen assay
Procedure, shortened: (§1)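 His-tagged PEX14 (21-84) at 3 nM with 10 nM biotinylated peptide in PBS containing 5 mg/mL BSA and 0.01% Tween-80; 5 µg/mL streptavidin donor and nickel chelate acceptor beads; 5% DMSO held constant.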

[2] = Inhibition of biotinylated PEX5-derived ALSENWAQEFLA binding to Trypanosoma cruzi N-terminal His-tagged PEX14 (21 to 84 residues) expressed in Escherichia coli BL21 by Alphascreen assay; procedure, shortened: as §1
[3] = tested on: Trypanosoma brucei brucei; experiment: Antitrypanosomal activity against bloodstream form of Trypanosoma brucei brucei Lister 427 after 66 hrs by Resazurin dye-based fluorescence assay; assay type: functional, organism-based; conditions: Lister 427, 66 h
[4] = Inhibition of biotinylated PEX5-derived ALSENWAQEFLA binding to Trypanosoma brucei N-terminal His-tagged PEX14 (21 to 84 residues) expressed in Escherichia coli BL21 by Alphascreen assay; procedure, shortened: as §1
[5] = tested on: HepG2; experiment: Cytotoxicity against human HepG2 cells assessed as reduction in cell viability measured after 66 hrs by resazurin dye based fluorescence assay; conditions: HepG2, 66 h
[6] = Selectivity index, ratio of EC50 for human HepG2 cells to EC50 for antitrypanosomal activity against bloodstream form of Trypanosoma brucei brucei Lister 427

Chain of Peroxisomal membrane protein PEX14 (O75381 whole entry, change not shown, the tested form may be a part): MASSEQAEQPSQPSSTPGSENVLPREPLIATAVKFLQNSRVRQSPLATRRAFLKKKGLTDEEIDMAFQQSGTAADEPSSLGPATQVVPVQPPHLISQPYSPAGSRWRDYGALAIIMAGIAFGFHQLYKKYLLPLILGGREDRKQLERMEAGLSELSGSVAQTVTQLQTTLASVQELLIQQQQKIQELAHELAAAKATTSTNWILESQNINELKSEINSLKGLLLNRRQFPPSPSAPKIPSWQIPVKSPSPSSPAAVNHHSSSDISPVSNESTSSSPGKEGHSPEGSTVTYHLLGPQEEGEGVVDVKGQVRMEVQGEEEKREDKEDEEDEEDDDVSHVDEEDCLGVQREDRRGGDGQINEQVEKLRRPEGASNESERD

COc1ccc(CN2CCc3nn4c(c3C2)C(=O)N(Cc2cccc3ccccc23)CC4)c2ccccc12
EC50 [1]: > 1000 µM
EC50 [2]: 463 µM
EC50 [3]: 6.42 µM
EC50 [4]: 49.2 µM
EC50 [5]: > 50 µM
selectivity ratio [6]: > 7.8

COc1ccc(CN2CCc3nn4c(c3C2)CN(Cc2cccc3ccccc23)C4=O)c2ccccc12
EC50 [1]: > 1000 µM
EC50 [2]: 448 µM
EC50 [3]: 5.61 µM
EC50 [4]: 103 µM
EC50 [5]: > 50 µM
selectivity ratio [6]: > 8.9

COc1ccc(CN2CCc3c(c(C(=O)NCc4cccc5ccccc45)nn3CCN3CCOCC3)C2)c2ccccc12
EC50 [1]: 166 µM
EC50 [2]: 162 µM
EC50 [3]: 3.58 µM
EC50 [4]: 88.1 µM
EC50 [5]: 42 µM
selectivity ratio [6]: 11.7
